# ChEMBL document CHEMBL1126660, “Nonpeptide angiotensin II antagonists: N-phenyl-1H-pyrrole derivatives are angiotensin II receptor antagonists” (J Med Chem, 1993)
# How the values were obtained:
# [1] = target: T1, Type-2 angiotensin II receptor (Rattus norvegicus, UniProt P35351); assay: Activity against low affinity Angiotensin II receptor, type 2 was measured from the ability to inhibit [125I]angiotensin II binding to rat uterine membrane
# T1 sequence (P35351 whole entry): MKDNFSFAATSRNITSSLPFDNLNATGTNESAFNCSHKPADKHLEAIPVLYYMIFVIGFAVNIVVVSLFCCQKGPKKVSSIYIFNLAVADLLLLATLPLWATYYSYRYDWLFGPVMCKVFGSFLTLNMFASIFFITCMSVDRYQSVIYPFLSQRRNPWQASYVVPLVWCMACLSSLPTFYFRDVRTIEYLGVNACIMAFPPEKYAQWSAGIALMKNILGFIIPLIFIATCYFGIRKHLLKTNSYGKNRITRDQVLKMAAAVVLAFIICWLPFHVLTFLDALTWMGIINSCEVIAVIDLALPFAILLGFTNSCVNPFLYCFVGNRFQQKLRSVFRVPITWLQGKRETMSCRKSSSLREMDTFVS
# Oryctolagus cuniculus [2] = organism: Oryctolagus cuniculus; assay: Compound was evaluated for antagonism of angiotensin II induced contraction of rabbit aorta rings.; type: functional; settings: read-out: pA2 (converted)
# How it was run: (§1)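 Paired rabbit aortic rings: control ring given increasing AII concentrations at 30-min intervals; second ring given AII with antagonist added 5 min beforehand. Responses expressed as % of control ring maximal contraction; pD2 for AII from concentration-response curves, pA2 by Schild analysis.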
# [3] = target: T2, Type-1 angiotensin II receptor B (Rattus norvegicus, UniProt P29089); assay: Activity against high affinity Angiotensin II receptor, type 1 was measured from the ability to inhibit [125I]angiotensin II binding to rat uterine membrane.
# T2 sequence (P29089 whole entry): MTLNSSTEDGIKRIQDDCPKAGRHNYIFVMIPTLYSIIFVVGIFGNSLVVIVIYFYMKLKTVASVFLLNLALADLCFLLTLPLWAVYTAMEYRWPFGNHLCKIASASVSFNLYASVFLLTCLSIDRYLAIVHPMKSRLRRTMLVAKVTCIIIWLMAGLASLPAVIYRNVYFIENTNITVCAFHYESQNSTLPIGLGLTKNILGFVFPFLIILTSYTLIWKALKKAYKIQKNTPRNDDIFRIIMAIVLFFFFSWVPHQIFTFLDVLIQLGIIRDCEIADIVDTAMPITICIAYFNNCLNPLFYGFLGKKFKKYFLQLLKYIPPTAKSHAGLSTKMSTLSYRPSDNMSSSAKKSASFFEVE
# Oryctolagus cuniculus [4] = organism: Oryctolagus cuniculus; assay: Evaluated for antagonism of angiotensin II induced contraction of rabbit aorta rings; type: functional; settings: read-out: pA2 (converted); how it was run: as §1
SMILES,IC50 [1] [nM],Kb (Oryctolagus cuniculus [2]) [nM],IC50 [3] [nM],Kb (Oryctolagus cuniculus [4]) [nM]
CCCCc1nc(CCCC)n(Cc2ccc(-n3ccc(-c4nnn[nH]4)c3)cc2)n1,220000,,,
CCCCc1nc(Cl)c(CO)n1Cc1ccc(-n2cccc2C(=O)O)cc1,,1260,,
CCCCc1nc(Cl)c(CO)n1Cc1ccc(-c2ccccc2C(=O)O)cc1,3300,,170,
CCCCc1nc(Cl)c(CO)n1Cc1ccc(-c2ccccc2-c2nnn[nH]2)cc1 [LOSARTAN],,7.94,,
CCCCc1nc(CCCC)n(Cc2ccc(-n3c(Cl)cc(Cl)c3-c3nnn[nH]3)cc2)n1,810000,,52,20
CCCCc1nc(CCCC)n(Cc2ccc(-c3ccccc3-c3nnn[nH]3)cc2)n1,,,6.5,
